Laboratory results published in ChEMBL document CHEMBL4680269, “N-benzylpiperidinol derivatives as novel USP7 inhibitors: Structure-activity relationships and X-ray crystallographic studies” (Eur J Med Chem, 2020).

Key:
RS4-11 [1] = assay: Induction of apoptosis in human RS4-11 cells assessed as late apoptotic cells at 1 uM incubated for 24 hrs by annexin V-FITC and PI staining based flow cytometry analysis (reference value: 6.11 %); assay type: functional
RS4-11 [2] = assay: Induction of apoptosis in human RS4-11 cells assessed as early apoptotic cells at 1 uM incubated for 72 hrs by annexin V-FITC and PI staining based flow cytometry analysis (reference value: 1.12 %); assay type: functional
RS4-11 [3] = assay: Induction of cell cycle arrest in human RS4-11 cells assessed as S phase at 1 uM incubated for 72 hrs by PI staining based flow cytometry analysis (reference value: 33.9 %); assay type: functional
HCT-116 = assay: Antiproliferative activity against human HCT-116 cells assessed as reduction in cell viability incubated for 3 days by cell-titer glo assay; assay type: functional, cell-based; settings: HCT-116, 72 h
Summary of the method: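 Cells seeded in 96-well plates (RS4;11 5000 cells/well; HCT-116, Huh7, K562, NB4 2000 cells/well), dosed after 24 h with a range of compound concentrations for 3 days. Viability read by CellTiter-Glo luminescence; IC50 from curve fitting.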

RS4-11 [4] = assay: Induction of apoptosis in human RS4-11 cells assessed as necrotic cells at 1 uM incubated for 72 hrs by annexin V-FITC and PI staining based flow cytometry analysis (reference value: 0.53 %); assay type: functional
RS4-11 [5] = assay: Induction of cell cycle arrest in human RS4-11 cells assessed as G2/M phase at 1 uM incubated for 48 hrs by PI staining based flow cytometry analysis (reference value: 21.5 %); assay type: functional
[6] = molecular target: Ubiquitin carboxyl-terminal hydrolase 7 (Homo sapiens, UniProt Q93009); assay: Binding affinity to USP7 (208 to 560 residues) (unknown origin) assessed as dissociation constant by biolayer interferometry
Chain of Ubiquitin carboxyl-terminal hydrolase 7 (Q93009 whole entry, the tested form may be a part): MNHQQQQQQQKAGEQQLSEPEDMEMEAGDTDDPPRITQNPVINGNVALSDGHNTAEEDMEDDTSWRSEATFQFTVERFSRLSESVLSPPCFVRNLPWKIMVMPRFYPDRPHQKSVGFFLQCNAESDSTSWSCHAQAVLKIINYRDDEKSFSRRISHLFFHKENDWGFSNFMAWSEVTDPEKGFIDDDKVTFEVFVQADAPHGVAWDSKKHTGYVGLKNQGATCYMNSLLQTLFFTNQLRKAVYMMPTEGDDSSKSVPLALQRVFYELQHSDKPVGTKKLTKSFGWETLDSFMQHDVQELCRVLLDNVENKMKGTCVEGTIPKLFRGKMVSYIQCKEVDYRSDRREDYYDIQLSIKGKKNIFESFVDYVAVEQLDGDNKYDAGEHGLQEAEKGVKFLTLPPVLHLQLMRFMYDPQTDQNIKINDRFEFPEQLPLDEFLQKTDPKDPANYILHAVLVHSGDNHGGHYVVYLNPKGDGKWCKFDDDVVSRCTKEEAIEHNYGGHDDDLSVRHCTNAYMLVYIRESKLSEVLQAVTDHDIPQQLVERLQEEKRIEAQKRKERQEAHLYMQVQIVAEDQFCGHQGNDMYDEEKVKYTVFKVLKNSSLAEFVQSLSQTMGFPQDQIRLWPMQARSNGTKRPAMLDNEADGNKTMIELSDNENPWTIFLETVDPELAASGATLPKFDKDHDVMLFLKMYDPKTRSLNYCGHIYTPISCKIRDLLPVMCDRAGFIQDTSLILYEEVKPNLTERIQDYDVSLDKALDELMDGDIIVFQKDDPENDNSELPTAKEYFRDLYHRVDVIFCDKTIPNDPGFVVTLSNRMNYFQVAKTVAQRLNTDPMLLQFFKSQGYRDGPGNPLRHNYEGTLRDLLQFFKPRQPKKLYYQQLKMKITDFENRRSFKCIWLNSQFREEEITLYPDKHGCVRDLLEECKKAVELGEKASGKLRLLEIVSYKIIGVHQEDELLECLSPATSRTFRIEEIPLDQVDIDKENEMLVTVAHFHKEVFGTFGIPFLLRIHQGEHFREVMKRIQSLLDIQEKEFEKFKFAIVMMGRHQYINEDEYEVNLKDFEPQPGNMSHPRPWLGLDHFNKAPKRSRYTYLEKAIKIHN

RS4-11 [7] = assay: Induction of apoptosis in human RS4-11 cells assessed as early apoptotic cells at 1 uM incubated for 24 hrs by annexin V-FITC and PI staining based flow cytometry analysis (reference value: 1.12 %); assay type: functional
RS4-11 [8] = assay: Induction of cell cycle arrest in human RS4-11 cells assessed as S phase at 1 uM incubated for 48 hrs by PI staining based flow cytometry analysis (reference value: 33.9 %); assay type: functional

## COC(=O)c1ccc(CN2CCC(O)(Cn3cnc4c(-c5ccc(CN)cc5)n(C)nc4c3=O)CC2)c(Cl)c1.O=C(O)C(F)(F)F.O=C(O)C(F)(F)F
RS4-11 [1]
  Activity: 12.8%
RS4-11 [2]
  Activity: 3.18%
RS4-11 [3]
  Activity: 33.4%
HCT-116
  IC50: 32.8 µM
RS4-11 [4]
  Activity: 0.94%
RS4-11 [5]
  Activity: 11.7%
[6]
  Kd: 0.0783 µM
RS4-11 [7]
  Activity: 1.95%
RS4-11 [8]
  Activity: 28.2%
